# PP1 inh = PP1-alpha phosphatase inhibitors, primary screen, counter-screen for PP5 inhibitor project, biochemical, fluorescence, OMFP substrate, single point | purified PP1alpha | inhibition, % at 6.7 µM | actives 0.9% (n = 320,000);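 active means inhibition above the mean inhibition of all tested compounds plus 3 SD, computed separately for each screening campaign, cut at about 15% in these data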
# PP5 primary = PP5 phosphatase inhibitors, primary screen, biochemical, fluorescence. actives 0.18% (n = 320,000). inhibition, % at 6.7 µM. purified PP5c, OMFP substrate fluorescence;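 active means inhibition above the campaign's mean inhibition across all tested compounds plus 3 SD, cut at about 9.5% in these data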;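 further: 0% = DMSO only and 100% = 100 µM cantharidin control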
# Target sequence (P53041 whole entry, looked up): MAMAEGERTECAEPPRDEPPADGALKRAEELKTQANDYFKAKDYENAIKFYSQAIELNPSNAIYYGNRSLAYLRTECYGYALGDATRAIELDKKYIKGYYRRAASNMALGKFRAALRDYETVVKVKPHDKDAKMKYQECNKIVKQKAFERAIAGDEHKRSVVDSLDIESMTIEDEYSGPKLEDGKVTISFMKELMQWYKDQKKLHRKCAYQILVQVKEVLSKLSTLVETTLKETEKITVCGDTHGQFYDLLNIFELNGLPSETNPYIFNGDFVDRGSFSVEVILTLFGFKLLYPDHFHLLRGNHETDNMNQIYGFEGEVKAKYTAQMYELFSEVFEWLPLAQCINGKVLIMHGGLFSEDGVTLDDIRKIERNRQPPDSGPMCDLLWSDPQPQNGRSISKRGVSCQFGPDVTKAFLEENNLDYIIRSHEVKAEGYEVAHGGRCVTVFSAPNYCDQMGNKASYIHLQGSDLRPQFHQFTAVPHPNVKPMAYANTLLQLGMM
# Scp-1 inhibitor = Scp-1 phosphatase inhibitors, primary screen, biochemical, colorimetric, uHTS; actives 0.88% (n = 340,000); Carboxy-terminal domain RNA polymerase II polypeptide A small phosphatase 1 (Homo …; inhibition, % at 20 µM; Recombinant Scp1, phosphopeptide, malachite green phosphate absorbance;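 active means inhibition above about 50% at 20 µM, limit read from the data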;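 further: plate controls were DMSO wells with enzyme for no effect and wells lacking enzyme for full effect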
# Target sequence (Q9GZU7 76-261 limits assumed): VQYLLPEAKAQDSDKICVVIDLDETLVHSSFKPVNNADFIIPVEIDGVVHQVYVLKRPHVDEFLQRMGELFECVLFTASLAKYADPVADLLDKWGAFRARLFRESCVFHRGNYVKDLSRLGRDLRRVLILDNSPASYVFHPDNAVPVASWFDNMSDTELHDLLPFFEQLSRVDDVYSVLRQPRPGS
#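 Test system: SCP-1 phosphatase catalytic domain, residues 76-261 | Compound dosing: One concentration, 20 µM, with 1.0% DMSO | Schedule: 45 min room-temperature reaction, 5 min colour, 30 min stabiliser | Detection: Absorbance at 630 nm | Read-out basis: % inhibition of SCP-1 phosphate liberation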
# LMPTP inh = LMPTP phosphatase inhibitors, primary screen, biochemical, fluorescence intensity, uHTS; Low molecular weight phosphotyrosine protein phosphatase (Homo sapiens), P24666; recombinant LMPTP-A, OMFP fluorogenic substrate; inhibition, % at 20 µM; actives 0.22% (n = 360,000); AID 651560, 2012;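 active means compounds that cut the enzyme signal by at least half of the control window in the single-dose screen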;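 further: plate controls were DMSO wells with enzyme plus substrate for no effect and substrate without enzyme for full effect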
#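 Assay system: LMPTP-A enzyme. Input: 0.625 nM LMPTP-A final. Probe or stimulus: 400 µM OMFP. Compound dosing: single 20 µM dose. Schedule: 50 min dark incubation at room temperature. Detection: fluorescence intensity of OMFP turnover product. Read-out: percent inhibition versus substrate-only and uninhibited controls. Benchmarks: no-enzyme low control, uninhibited high control.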
# STEP inh = STEP phosphatase inhibitors, primary screen, biochemical, fluorescence intensity, uHTS | Tyrosine-protein phosphatase non-receptor type 5 (Homo sapiens), P54829 | recombinant STEP, OMFP fluorogenic substrate | inhibition, % at 20 µM | actives 0.25% (n = 360,000);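 active means inhibition at 20 µM, scaled per plate between control wells, above about 37%, limit read from the data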;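 further: 0% = DMSO with enzyme and substrate and 100% = substrate only without enzyme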
#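 Test system: STEP tyrosine phosphatase / Reagent: OMFP at 25 µM / Doses: 20 µM, 1% DMSO / Read-out: percent inhibition scaled to no-enzyme and uninhibited-enzyme controls, plate-pattern corrected / Detection: FITC-channel fluorescence of OMFP product / Medium: Bis-Tris buffer pH 6.0, 2.5 mM DTT, 0.005% Tween 20 / Schedule: 20 min at room temperature, dark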
# PP5 inh confirm = PP5 phosphatase inhibitors, confirmation, biochemical, fluorescence, human | shares compounds with PP5 primary | Purified PP5, fluorogenic phosphatase substrate | inhibition, % at 6.7 µM | actives 22% (n = 460) | AID 2331, 2010; in the data active means inhibition above about 9.5%
# PP1 counter 3x = PP1 phosphatase inhibitors, counter-screen for PP5 inhibitor project, biochemical, fluorescence, triplicate | shares compounds with PP5 primary | PP1 enzyme, fluorescent phosphatase substrate | actives 4% (n = 460) | AID 2355, 2010 | inhibition, % at 6.7 µM; in the data active means inhibition above about 16%
# * hit, by the source's call; . = not tested or not shown. Compounds with a hit are over-represented: about 1.9% of the library has one in this group of screens.
SMILES,PP1 inh,PP5 primary,Scp-1 inhibitor,LMPTP inh,STEP inh,PP5 inh confirm,PP1 counter 3x
COc1cc(/C=N/NC(=O)c2ccc3c(c2)OCO3)ccc1O,.,.,-5.0,1.4,0.5,.,.
CCNc1nc(Nc2ccc(C)c(Cl)c2)c2cnn(C)c2n1,5.7,10.4*,-6.5,2.2,-3.3,0.3,3.0
O=C(CCS(=O)(=O)c1ccc(Br)cc1)N1CCN(c2ccccc2)CC1,-1.6,1.9,15.3,-1.5,1.5,.,.
O=C1CCCC2=C1C(c1cccs1)Nc1ccccc1N2 (stereo not drawn),-0.2,-0.2,1.3,-0.5,-3.0,.,.
CCOc1ccc(-c2[nH]ncc2Oc2cccc(OC)c2)c(O)c1,9.8,11.8*,-4.9,4.7,-1.8,3.9,4.3
CC1=NN(c2ccccc2)C(=O)/C1=C\C=C1/N(C)c2ccccc2C1(C)C,9.2,10.2*,-5.6,32.2,17.7,8.8,6.7
Clc1ccc(OCCn2ccnc2)cc1Cl,1.8,10.0*,-2.8,-0.7,2.0,-1.5,-2.7
CN1CCN(CCCNC(=O)c2ccc(Cn3c(=S)[nH]c4ccc(Br)cc4c3=O)cc2)CC1,-2.8,-1.1,-6.2,-5.6,9.2,.,.
N#CCCn1ccc(NC(=O)c2ccc(Cl)cc2)n1,-1.2,1.5,0.8,-1.6,2.2,.,.
Nc1ccc(O)cc1,13.1,10.9*,.,.,.,5.2,-1.8
O=C1c2ccccc2C(=O)C12OC2c1cccc2ccccc12 (stereo not drawn),-0.4,10.0*,-1.2,15.2,33.9,34.9*,16.8*
O=S(=O)(c1ccc(OC(F)(F)F)cc1)N1CCC(O)(c2cccc(C(F)(F)F)c2)CC1,12.4,10.6*,-13.5,2.5,-1.1,6.5,8.4
CCOC(=O)Cn1nc(-c2ccc(C)cc2)ccc1=O,-6.1,-0.5,-2.2,-0.3,0.0,.,.
CCCCn1c(NC(=O)c2ccccc2Cl)c(C#N)c2nc3ccccc3nc21,10.3,12.1*,-3.6,16.9,-0.4,40.4*,27.1*
COc1ccc(NC(=O)COc2ccc(Br)cc2)c(OC)c1,0.2,1.9,-2.0,-1.2,1.0,.,.
O=C1c2ccccc2C(=O)C1(O)O,5.2,15.7*,.,.,.,4.8,14.0
O=C(O)CCC(=O)c1c[nH]c2ccccc12,-1.7,11.5*,-8.0,0.1,-0.9,-6.1,-2.0
COC(=O)c1sc2cc(C(F)(F)F)cnc2c1-c1cccnc1,-2.4,11.6*,3.4,-1.2,-0.4,-5.3,-3.4
O=C1c2cc(CO)cc(O)c2C(=O)c2c(O[C@@H]3OC(CO)[C@@H](O)[C@@H](O)[C@@H]3O)cccc21 (stereo partly drawn),1.5,4.7,9.5,2.7,1.2,.,.
COc1ccc(CCNC(=O)COc2ccc(S(=O)(=O)N3CCOCC3)cc2)cc1OC,-0.8,2.2,-8.0,-1.3,1.2,.,.
O=C(O)CN1C(=O)/C(=C\c2ccccc2OCc2ccc(Cl)cc2)SC1=S,11.8,0.8,9.0,2.2,10.0,.,.
CCCC(=O)NC(Nc1ccc(S(=O)(=O)Nc2cc(C)on2)cc1)(C(F)(F)F)C(F)(F)F,-1.2,-0.4,-11.9,-0.7,-1.5,.,.
CCCC1Nc2ccc(C(=O)O)cc2C2C=CCC12 (stereo not drawn),2.0,3.0,5.7,0.8,4.0,.,.
CC(NC(=O)Nc1ccccc1)C(c1ccccc1)N1CCOCC1 (stereo not drawn),-2.5,0.1,-5.3,0.2,-1.3,.,.
O=C1CN(c2nc(-c3cccs3)nc3sc4c(c23)CCCC4)CCN1,3.5,2.1,9.2,-3.3,3.5,.,.
SMILES,PP1 inh,PP5 primary,Scp-1 inhibitor,LMPTP inh,STEP inh,PP5 inh confirm,PP1 counter 3x
COc1cc(/C=C/C(=O)Nc2cc(C(F)(F)F)ccc2Cl)cc(OC)c1OC,5.2,9.9*,-12.1,2.9,2.8,3.9,3.1
O=C(CN1c2ccccc2Sc2ccccc21)NNC(=S)Nc1ccc(Cl)cc1,2.6,-1.7,-17.7,4.4,-2.2,.,.
O=C(Nc1c(C(=O)NCc2ccco2)cnn1-c1ccccc1)c1cccc(F)c1,-2.8,10.5*,-7.0,-1.3,-0.6,-7.0,-4.5
CC(C)CC(=O)NNC(=S)Nc1ccc(S(N)(=O)=O)cc1,5.1,3.8,-5.3,0.4,2.9,.,.
Nc1ccccc1C(=O)N1CCc2ccccc21,2.9,10.2*,-8.3,-2.3,1.0,-2.6,-3.8
COC(=O)c1ccc2c(=O)n(-c3ccccc3)c(=S)[nH]c2c1,4.4,-2.3,-3.7,1.2,-0.2,.,.
Cc1cc(C)cc(OCC(=O)N(C)CC(=O)Nc2ccc(Cl)c(C(F)(F)F)c2)c1,4.4,10.4*,-6.8,2.9,-2.0,4.9,6.9
Cc1nc(N2CCOCC2)nc(OCCN2CCOCC2)c1[N+](=O)[O-],-3.4,-0.7,-6.7,-0.4,-0.5,.,.
CC(C)(C)OC(=O)NCCCC[C@H](NC(=O)c1[nH]cnc1C(=O)Nc1ccccc1)C(=O)OC(C)(C)C,7.1,10.6*,-8.1,3.8,-1.6,7.8,7.6
C#CCOCCOCCOCCNc1nc(N2CCN(C(=O)CCCCCCCCCCNC(=O)[C@H](CO)n3cc(CCCSC)nn3)CC2)nc(N2CCN(C(=O)CCCCCCCCCCNC(=O)[C@H](CCCCN)n3cc(CCO)nn3)CC2)n1,.,.,11.4,-1.8,1.0,.,.
CC(=O)Oc1ccc(C(=O)Nc2ccccc2C(=O)Nc2ccc(C(=O)O)cc2)cc1,-0.7,5.2,-8.3,0.8,-1.7,.,.
COc1cc(OC)c2ccc(=O)oc2c1C(CCN1CCCC1)c1ccc2c(c1)OCO2 (stereo not drawn),5.2,3.8,-3.5,5.2,2.1,.,.
S=C(NC1CCCCC1)N1CCOCCOCCN(C(=S)NC2CCCCC2)CCOCC1,1.3,9.8*,8.2,-1.8,-0.3,-0.5,1.5
CCCc1nn(-c2cc(Cl)ccc2OC)c2c1C(=O)CCC2,-4.3,1.1,-2.8,0.2,-2.1,.,.
COc1cccc(CSCC(=O)NCCc2ccccc2)c1OC,-5.4,10.4*,-3.0,-1.0,-2.3,-4.6,-5.0
CCc1ccc2[nH]c(=O)c(C3C(C#N)=C(N)Oc4c3ccc3cccnc43)cc2c1 (stereo not drawn),23.4*,1.5,-4.6,1.9,2.1,.,.
CCc1ccc(C(=O)NNC(=S)Nc2ccc(S(N)(=O)=O)cc2)s1,-0.8,14.2*,-7.2,-0.2,-2.0,-1.7,0.7
